From PubChem BioAssay AID821 (SRMLSC, 2007)
The source made the active and inactive calls.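 Rule for the calls: active = compounds whose fitted half-maximal concentration for reducing fibroblast viability is 100 µM or lower; inactive = the rest.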

Assay: inhibition of LL 47 lung fibroblast growth, concentration-response curve, selectivity screen for endothelial cell growth inhibitor project, cellular system, ATP luminescence readout (AID 821);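 note: 100% = median of untreated cell-only wells and 0% = no luminescence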
Details: LL 47 lung fibroblast viability, ATP luminescence; at 20 µM (top of the series)
Procedure, shortened: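 System: LL 47 human lung fibroblast cells. Timing: overnight cell settling, then 72 h compound exposure at 37 °C. Measured by: CellTiter-Glo luminescence. Evaluation: percent viability relative to untreated wells, EC50 via 4-parameter fit.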

SMILES | viability
O=C(Nc1ccc2nn(-c3ccccc3)nc2c1)c1ccc2c(c1)OCCO2 | 105% (inactive)
CCn1c(SCC(N)=O)nnc1-c1ccc2[nH]c(C)c(C)c2c1 | 99.8% (inactive)
Cc1ccc2[nH]c3c(c2c1)CCC3=O | 110% (inactive)
COc1ccc(NC(=O)c2ccccc2NC(=O)COc2ccccc2)cc1 | 93.3% (inactive)
O=C(Nc1ccc(Cl)c(Cl)c1)C1=Cc2ccccc2OC1 | 99.6% (inactive)
CCOC(=O)CNC(=O)C(=O)c1c(O)[nH]c2ccccc12 | 96.6% (inactive)
CCCc1cc(C(=O)Cc2ccc(F)cc2)c(O)cc1O | 96.5% (inactive)
O=C(Cc1sc(-c2ccccc2Cl)nc1-c1ccccc1)Nc1ccccc1 | 99.7% (inactive)
COc1ccc(Cl)cc1N1CCN(CCNC(=O)Nc2ccccc2C)CC1 | 101% (inactive)
O=C(Nc1ccccc1)c1cccc(-c2nnc(-c3ccccc3)o2)c1 | 102% (inactive)
Cc1ccccc1-c1nc(CN2CCC(C(=O)NCCC3=CCCCC3)CC2)c(C)o1 | 87.6% (inactive)
Cc1ccc(C(=O)Nc2ncc(Cc3ccc(F)cc3)s2)o1 | 117% (inactive)
Clc1cnc(N/N=C/c2cccs2)c(Cl)c1 | 88.3% (inactive)
Cc1nc2c(-c3ccccc3)c(C)[nH]n2c(=O)c1Cl | 119% (inactive)
O=[N+]([O-])c1cccnc1N1CCC(c2cc(-c3cccc(C(F)(F)F)c3)n[nH]2)CC1 | 102% (inactive)
CC(C)(C)NC(=O)c1cnn2c1NC(c1ccc(F)cc1)CC2C(F)(F)F (stereo not given) | 99% (inactive)
Cc1cc(NCCCN2CCOCC2)n2ncc(-c3ccc(Cl)cc3)c2n1 | 84.9% (inactive)
CN1CCN(C(=O)c2ccc(COc3ccc(Cl)cc3Cl)cc2)CC1 | 103% (inactive)
CCOC(=O)c1c(N)sc2c(OC)c(Br)ccc12 | 109% (inactive)
COCCn1c(SCC(=O)Nc2ccc(NC(=O)c3ccco3)c(OC)c2)nc2ccccc2c1=O | 99.1% (inactive)
CC(C)OC(=O)NCCOC(=O)Nc1cccc(Cl)c1 | 103% (inactive)
O=C1CCn2nc(-c3ccc(Cl)cc3)cc2N1 | 104% (inactive)
Oc1ccc2oc3c(c2c1/C=N/n1cnnc1)CCCC3 | 99.5% (inactive)
Cc1ccc(-n2c(SCC(=O)Nc3ccc4c(c3)OCO4)nnc2-c2ccccn2)cc1 | 103% (inactive)

SMILES | viability
Cc1cccc(NC(=O)c2sc3nc4c(c(-c5cccs5)c3c2N)CN(C)CC4)c1 | 86.7% (inactive)
O=S(=O)(Nc1cccnc1)c1ccc(C2CCCCC2)cc1 | 100% (inactive)
CCCCCCn1c(SCC(=O)c2c(N)n(C)c(=O)n(C)c2=O)nc2ccccc21 | 98.8% (inactive)
Cc1ccc2[nH]c3c(N4CCN(Cc5ccccc5)CC4)ncnc3c2c1 | 88.2% (inactive)
Cn1nc(C(C)(C)C)cc1C(=O)NCc1ccc(N2CCCC2=O)cc1 | 107% (inactive)
CCCOC(=O)c1ccc(Oc2cn[nH]c2-c2ccc(OCC)cc2O)cc1 | 98.4% (inactive)
O=C(CCN1CCN(Cc2ccccc2)CC1)Nc1ccc(OCc2ccccc2)cc1 | 97.3% (inactive)
Cc1cc(C)n(-c2nc(NCCCO)c3c4c(sc3n2)CCCC4)n1 | 88.8% (inactive)
Cc1c(Cl)cccc1-c1ccc(/C=N/n2cnnc2)o1 | 98.9% (inactive)
COC(=O)c1c(C)n(-c2ccc(OC)cc2)c2ccc(O)cc12 | 87.7% (inactive)
CC1CCCC(NC(=O)C2CCN(S(=O)(=O)N3CCC4(CC3)OCCO4)CC2)C1C (stereo not given) | 100% (inactive)
CC(C)(C)n1cnc2cc(NS(=O)(=O)c3ccccc3)ccc21 | 104% (inactive)
O=C(Nc1nnc(-c2ccc3c(c2)CCCC3)o1)c1ccc(Cl)cc1Cl | 95.8% (inactive)
O=C(COC(=O)c1cccnc1Nc1cccc(C(F)(F)F)c1)NCc1ccc2c(c1)OCO2 | 130% (inactive)
COc1ccc(CNC(=O)C(C#N)c2nc3ccccc3nc2N2CCN(C)CC2)cc1 (stereo not given) | 97.9% (inactive)
COc1ccc(OC)c(C(=O)CSc2nnc(-c3ccc(OC)c(OC)c3)o2)c1 | 88.4% (inactive)
COc1ccccc1-c1cc(C(=O)Nc2cc(C)n(Cc3ccc(Cl)cc3)n2)no1 | 86% (inactive)
COc1ccc(-c2nnc(SCCc3ccccc3)n2N)cc1 | 113% (inactive)
COc1ccccc1NC(=O)C1C2C=CC(O2)C1C(=O)O (stereo not given) | 100% (inactive)
Cc1ccc2nc(NC(=O)CSc3ncnc4c3oc3ccccc34)sc2c1 | 113% (inactive)
O=c1oc(-c2ccccc2F)nc2c1cnn2-c1ccccc1 | 105% (inactive)
COc1ccccc1C1CC(c2c(-c3ccccc3)c3cc(Cl)ccc3[nH]c2=O)=NN1S(C)(=O)=O (stereo not given) | 83.6% (inactive)
CCc1ccc2[nH]c(=O)c(CN(Cc3ccccc3)C(=O)Nc3ccccc3OC)cc2c1 | 88.9% (inactive)
Cc1cc(NC(=O)CSc2nc(C(C)C)nc3sc4c(c23)CCCC4)no1 | 93.6% (inactive)

SMILES | viability
COc1ccccc1N1CCN(C(=O)c2ccc(Br)s2)CC1 | 103% (inactive)
CCCCCCn1c(C)nc2c(c1=O)c1nc3ccccc3nc1n2/N=C/c1ccco1 | 111% (inactive)
CCn1c(SCC(=O)Nc2ccc3c(c2)oc2ccccc23)nnc1-c1ccc(N)cc1 | 97.6% (inactive)
Cc1nc2c(C(=O)NCCC(C)C)c[nH]n2c(=O)c1Cc1ccccc1F | 99.7% (inactive)
O=C(Cn1cc(C(=O)c2ccccc2F)c2ccccc21)NCc1ccco1 | 104% (inactive)
COc1cc2c(N3CCOCC3)cc(O)c(CC(=O)Nc3ccccc3)c2cc1OC | 95.9% (inactive)
CCOc1ccc(NC(=O)c2cc3n(n2)C(C(F)(F)F)CC(c2ccco2)N3)cc1 (stereo not given) | 106% (inactive)
Cn1nnc(NC(=O)CSc2ccc(Cl)cc2)n1 | 125% (inactive)
Cc1cccc(N2CCN(C(=O)c3ccc4nc(-c5ccco5)c(-c5ccco5)nc4c3)CC2C)c1 (stereo not given) | 105% (inactive)
N=c1nc(N)nc2n1NC(c1ccc(F)cc1)=CS2 | 104% (inactive)
COc1ccc2cc3cc(C(=O)Nc4ccc5c(c4)OCCO5)oc3nc2c1 | 98.4% (inactive)
CCCc1c(C)c2cc(C)ccc2[nH]c1=O | 110% (inactive)
C=CCOC(=O)C1=C(C)NC(SCC(=O)Nc2nccs2)=C(C#N)C1c1cccs1 (stereo not given) | 91.3% (inactive)
O=C(CN1CCN(S(=O)(=O)c2ccc(F)cc2)CC1)Nc1ccc2c(c1)OCO2 | 104% (inactive)
CCOc1cc(/C=C\c2[nH]c(=O)[nH]c(=O)c2[N+](=O)[O-])ccc1OC(C)CC (stereo not given) | 90.9% (inactive)
COc1ccc(-c2cc(C(=O)Nc3cc(C)n(Cc4ccc(Cl)cc4)n3)no2)cc1OC | 102% (inactive)
COc1ccc(-c2noc(-c3ccc(Br)o3)n2)cc1OC | 116% (inactive)
O=C(/C=C/NNC(=O)c1ccccc1)c1ccccc1 | 93.2% (inactive)
COc1ccc(NC(=O)CSc2nnc(-c3cccs3)n2-c2ccccc2)cc1 | 105% (inactive)
COc1cc(/C=c2\s/c(=C(/C#N)C(=O)N3CCCC3)n(-c3ccccc3)c2=O)ccc1O | 104% (inactive)
COC(=O)c1sccc1NC(=O)c1ccc2c(c1)OCO2 | 103% (inactive)
Cc1ccc(/C=C/C(=O)c2ccccc2)cc1 | 85.6% (inactive)
Cn1c(=O)cc(SCC(=O)NCC2COc3ccccc3O2)c2ccccc21 (stereo not given) | 104% (inactive)
c1ccc2c(c1)oc1c(NCCCN3CCOCC3)ncnc12 | 95.2% (inactive)

SMILES | viability
COc1ccc(CN2CCn3ncc(C(=O)Nc4cc(C)cc(C)c4)c3C2=O)cc1 | 105% (inactive)
Cc1ccc2c(c1)c1cccc3c1n2CCN3CCC(N)=O | 89% (inactive)
Cc1cc(/C=N/n2cnnc2)c(C)n1-c1ccc(OCc2ccc(Cl)cc2Cl)cc1 | 86.5% (inactive)
COc1ccccc1NC(=O)CC1C(=O)NCCN1C(=O)Nc1ccc(Cl)c(Cl)c1 (stereo not given) | 82.4% (inactive)
Cc1ccc2c(c1)c1c(n2CC(O)Cn2c(C)nc3ccccc32)CCCC1 (stereo not given) | 95.1% (inactive)
COc1ccc(Cl)c(N2CCN(CCCNC(=O)Nc3ccc(C)cc3)CC2)c1 | 84.9% (inactive)
O=C(COc1nc2ccccc2nc1N1CCOCC1)N1CCc2ccccc21 | 95.5% (inactive)
O=C(CC1SCCNC1=O)Nc1cc(Cl)cc(Cl)c1 (stereo not given) | 100% (inactive)
Cc1nc2cc(N3CCCCC3)c(NC(=O)c3cccnc3)cc2c(=O)n1Cc1ccccc1 | 91.8% (inactive)
c1cc2c3c(cccc3c1)NC1(CCCCCC1)N2 | 86.2% (inactive)
COc1ccc(O)c(-c2cc(-c3cccc(Br)c3)n[nH]2)c1 | 86.3% (inactive)
Cc1ccc2c(c1)c1c(n2CC(O)Cn2c(C)nc3ccccc32)/C(=N\O)CCC1 (stereo not given) | 89.6% (inactive)
Cc1ccc(C(=O)Nc2ncc(Cc3ccccc3)s2)o1 | 103% (inactive)
CC1CCC(C(=O)c2c(O)c3ccccc3oc2=O)CC1 (stereo not given) | 88.2% (inactive)
COc1ccccc1OCC(=O)Nc1cccc(-c2nc3ccccc3o2)c1 | 99% (inactive)
Cc1cccnc1Nc1nc(-c2ccc(O)cc2O)cs1 | 94.8% (inactive)
CCCSc1nc2c(cnn2-c2ccc(C)cc2)c(=O)[nH]1 | 93.1% (inactive)
COC(=O)c1ccccc1NC(=O)c1cc(-c2cccs2)on1 | 90.8% (inactive)
CCc1ccc(NC(=O)CCc2nc3cccnc3n2Cc2ccc(OC)cc2)cc1 | 90.2% (inactive)
CCOC(=O)c1ccc(NC(=O)c2c(C)[nH]c(C(=O)OCC)c2C)cc1 | 103% (inactive)
Cc1nn(CC(=O)Nc2ccc3c(c2)oc2ccccc23)c(=O)c2ccccc12 | 105% (inactive)
CCCCCCn1c(N2CCN(c3ccccc3)CC2)nc2c1c(=O)n(C)c(=O)n2C | 101% (inactive)
Cc1ccc(S(=O)(=O)c2c(C)nn(C(C)(C)C)c2OC(=O)c2cccs2)cc1 | 104% (inactive)
